The source made the active and inactive calls. The rule behind the calls is not given here.
These molecules were tested on Plasmodium falciparum (assay: Anti-malarial activity against intraerythrocytic ring stage culture of chloroquine-resistant Plasmodium falciparum Dd2 after 48 hrs by lactate dehydrogenase assay). Conditions: Dd2, 48 h.
Format: functional, organism-based
Method in brief: (§1)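 Sorbitol-synchronised ring-stage parasites at 2% haematocrit and 1% parasitaemia, kept at 37 °C in 1% O2/3% CO2/96% N2, were given five-fold drug dilutions from 100 mM DMSO stocks for 48 h. Growth reference wells had no drug, and 0% wells had artemether at 100 nM. LDH was read with Malstat/APAD plus NBT/PES (1 h, dark, room temperature, A650). IC50 came from log dose–response curves of mean growth, n ≥ 6.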

SMILES | IC50 [µM]
C=CCOC[C@H]1Cc2c(n(Cc3ccccc3)c3ccccc23)[C@@H]2CC=CC(=O)N12 | 1.7
O=C1CCC[C@H]2c3c(c4ccccc4n3Cc3ccccc3)C[C@H](CO)N12 | 5
C=CCOC[C@H]1Cc2c(n(Cc3ccccc3)c3ccccc23)[C@@H]2C[C@@H](C=C)CC(=O)N12 | 1.1
O=C1CCC[C@H]2c3c(c4ccccc4n3Cc3ccccc3)C[C@H](COCc3ccccc3)N12 | 3.5
C=CCOC[C@H]1Cc2c(n(Cc3ccncc3)c3ccccc23)[C@@H]2CCCC(=O)N12 | 2.1
C=CCOC[C@H]1Cc2c(n(CC=C)c3ccccc23)[C@@H]2CCCC(=O)N12 | 13
O=C1C=CC[C@H]2c3c(c4ccccc4n3Cc3ccccc3)C[C@H](COCc3ccccc3)N12 | 3.6
COC[C@H]1Cc2c(n(Cc3ccccc3)c3ccccc23)[C@@H]2CCCCN12 | 3.3
O=C1CCC[C@H]2c3c(c4ccccc4n3Cc3ccccc3)C[C@H](COCC3CCCCC3)N12 | 19
C=CCOC[C@H]1Cc2c(n(CC3CCC3)c3ccccc23)[C@@H]2CCCC(=O)N12 | 7
C=CCOC[C@H]1Cc2c(n(Cc3ccccc3)c3ccccc23)[C@@H]2CCCCN12 | 1.5
CCCOC[C@H]1Cc2c(n(Cc3ccccc3)c3ccccc23)[C@@H]2CCCC(=O)N12 | 2.8
O=C1CCC[C@@H]2c3c(c4ccccc4n3Cc3ccccc3)C[C@@H](COCc3ccccc3)N12 | 12
C=CCOC[C@@H]1Cc2c(n(CC=C)c3ccccc23)[C@H]2CCCC(=O)N12 | 16
C=C[C@@H]1CC(=O)N2[C@H](COCc3ccccc3)Cc3c(n(Cc4ccccc4)c4ccccc34)[C@H]2C1 | 20
O=C1CCC[C@@H]2c3[nH]c4ccccc4c3C[C@@H](CO)N12 | 71
C=CCOC[C@H]1Cc2c(n(Cc3ccccc3)c3ccccc23)[C@@H]2CCCC(=O)N12 | 1.3
C=CCOC[C@@H]1Cc2c(n(Cc3ccccc3)c3ccccc23)[C@H]2CCCC(=O)N12 | 35
COC[C@H]1Cc2c(n(Cc3ccccc3)c3ccccc23)[C@@H]2CCCC(=O)N12 | 1.3
COC[C@@H]1Cc2c(n(Cc3ccccc3)c3ccccc23)[C@H]2CCCC(=O)N12 | 32
O=C1CCC[C@H]2c3[nH]c4ccccc4c3C[C@H](CO)N12 | 56
C=CCn1c2c(c3ccccc31)C[C@H](CO)N1C(=O)CCC[C@@H]21 | 41
C=CCOC[C@H]1Cc2c(n(CC3CCCCC3)c3ccccc23)[C@@H]2CCCC(=O)N12 | 9
C=C[C@H]1CC(=O)N2[C@@H](COCc3ccccc3)Cc3c(n(Cc4ccccc4)c4ccccc34)[C@@H]2C1 | 13
COC[C@H]1Cc2c(n(C)c3ccccc23)[C@@H]2CCCC(=O)N12 | 29
COC[C@@H]1Cc2c(n(C)c3ccccc23)[C@H]2CCCC(=O)N12 | 30

The molecules below were run on Plasmodium falciparum (assay: Anti-malarial activity against intraerythrocytic ring stage culture of chloroquine-sensitive Plasmodium falciparum 3D7 after 48 hrs by lactate dehydrogenase assay). Conditions: 3D7, 48 h.
Format: functional, organism-based
Method in brief: as §1

SMILES | IC50 [µM]
C=CCOC[C@H]1Cc2c(n(Cc3ccccc3)c3ccccc23)[C@@H]2CCCC(=O)N12 | 1.7
COC[C@H]1Cc2c(n(Cc3ccccc3)c3ccccc23)[C@@H]2CCCC(=O)N12 | 2.3
COC[C@H]1Cc2c(n(C)c3ccccc23)[C@@H]2CCCC(=O)N12 | 41

What follows are molecules tested on Plasmodium falciparum (assay: Anti-malarial activity against Plasmodium falciparum trophozoites assessed as induction of morphological changes at 5 uM). Conditions: not given.
Format: functional, organism-based

SMILES | Activity
C=CCOC[C@H]1Cc2c(n(Cc3ccccc3)c3ccccc23)[C@@H]2C[C@@H](C=C)CC(=O)N12 | Active
O=C1CCC[C@H]2c3c(c4ccccc4n3Cc3ccccc3)C[C@H](COCc3ccccc3)N12 | Active

Reference: ChEMBL document CHEMBL1949634, “Synthesis and evaluation of a novel series of indoloisoquinolines as small molecule anti-malarial leads” (Bioorg Med Chem Lett, 2012)
